Legend:
[1] = tested on: L1210; test: Intracellular levels in L1210 cells following 500 uM exposure.; type: functional, Mus musculus
How it was run: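 L1210 cells were grown 48 h in medium containing 500 μM analogue. Cellular contents were analysed by HPLC of dansyl derivatives and given as pmol/10^6 cells, as parent drug and metabolites with the % of total drug in the cell.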

[2] = Effect on ornithine decarboxylase (ODC) tested at 1 uM at 4 hour in L1210 cells; type: functional, Mus musculus
How it was run: (§1)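 L1210 cells were exposed to 1 μM analogue, for 4 h (ODC) or 6 h (AdoMetDC). Activity was measured as 14CO2 released from [14C]carboxyl-labelled L-ornithine (ODC) or S-adenosyl-L-methionine (AdoMetDC) and given as percent of untreated control. Each run included DEHSPM-treated positive controls. Values are the mean of at least three experiments.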

[3] = target: Spermidine/spermine N(1)-acetyltransferase (SAT) (Mus musculus) (UniProt Q6P8J2+P48026); test: Effect on Spermidine/Spermine-Acetyltransferase (SSAT ) at 10 uM at 48 hour in L1210 cells; type: functional, cell-based
How it was run: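 L1210 cells were exposed to 10 μM triamine for 48 h. SSAT activity was taken as [14C]N1-acetylspermidine formed from spermidine and [14C]acetyl-CoA, given as percent of untreated control. DENSPM-treated cells served as positive control. Values are the mean of at least three experiments.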

[4] = tested on: L1210; test: Percentage of spermidine after 48 hr of exposure to the compound (100(10)uM ) in L1210 cells; type: functional, Mus musculus
How it was run: (§2)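 Log-phase L1210 cells were treated for 48 h with analogue at two concentrations. Cells were washed twice in cold RPMI-1640 and extracted with 0.6 N HClO4. Putrescine, spermidine and spermine were quantified by HPLC of dansyl derivatives and given as percent of untreated controls. Runs were in triplicate with untreated controls.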

[5] = Binding affinity values for polyamine transporter was determined
[6] = tested on: L1210; test: Percentage of putrescine after 48 hr exposure to the compound (100(10)uM) in L1210 cells; type: functional, Mus musculus; how it was run: as §2
[7] = tested on: L1210; test: Percentage of spermine after 48 hr exposure to the compound (100(10)uM ) in L1210 cells; type: functional, Mus musculus; how it was run: as §2
[8] = tested on: L1210; test: Percentage of putrescine after 48 hr exposure to the compound (500(100)uM )in L1210 cells; type: functional, Mus musculus; how it was run: as §2
[9] = tested on: L1210; test: Growth inhibitory activity against L1210 cells (48h); type: functional, cell-based; details: Mus musculus, L1210, 48 h
How it was run: (§3)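 Murine L1210 leukemia cells were kept in log growth in RPMI-1640 with 10% fetal calf serum or NuSerum, HEPES-MOPS buffer and 1 mM aminoguanidine. IC50 is the concentration giving 50% of untreated control growth, as the mean of at least two experiments.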

[10] = tested on: L1210; test: Percentage of spermidine after 48 hr of exposure to the compound (500(100)uM ) in L1210 cells; type: functional, Mus musculus; how it was run: as §2
[11] = tested on: L1210; test: Growth inhibitory activity against L1210 cells (96h); type: functional, cell-based; details: Mus musculus, L1210, 96 h; how it was run: as §3
[12] = tested on: L1210; test: Percentage of spermine after 48 hr exposure to the compound (500(100)uM ) in L1210 cells; type: functional, Mus musculus; how it was run: as §2
[13] = target: T1, S-adenosylmethionine decarboxylase proenzyme 1 (Mus musculus) (UniProt P0DMN7); test: Effect on S-Adenosyl-methionine decarboxylase (AdoMetDC) tested at 1 uM at 6 hour in L1210 cells; type: functional, cell-based; how it was run: as §1
T1 sequence (whole entry): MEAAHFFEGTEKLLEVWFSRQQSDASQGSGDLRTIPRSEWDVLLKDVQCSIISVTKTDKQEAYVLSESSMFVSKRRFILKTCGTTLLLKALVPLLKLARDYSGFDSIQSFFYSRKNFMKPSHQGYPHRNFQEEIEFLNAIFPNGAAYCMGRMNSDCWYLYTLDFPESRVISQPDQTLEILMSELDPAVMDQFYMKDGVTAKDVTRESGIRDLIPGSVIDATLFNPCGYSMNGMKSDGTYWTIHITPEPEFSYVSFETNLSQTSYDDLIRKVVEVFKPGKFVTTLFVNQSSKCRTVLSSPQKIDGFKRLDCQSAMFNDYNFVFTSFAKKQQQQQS

[14] = tested on: L1210; test: Percentage of spermine after 48 hr exposure to the compound (75(0.75)uM ) in L1210 cells; type: functional, Mus musculus
How it was run: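 Log-phase murine L1210 leukemia cells (RPMI-1640, 10% fetal calf serum or NuSerum, HEPES-MOPS buffer, 1 mM aminoguanidine) exposed 48 h to analogue at two concentrations. Cells washed twice in cold RPMI-1640 and extracted with 0.6 N HClO4. Spermine in extracts quantified by HPLC of DANSYL derivatives and expressed as percent of untreated controls. Triplicate flasks per condition.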

[15] = tested on: L1210; test: Percentage of spermidine after 48 hr of exposure to the compound (15(0.15)uM ) in L1210 cells; type: functional, Mus musculus; how it was run: as §2
[16] = tested on: L1210; test: Percentage of spermine after 48 hr exposure to the compound (15(0.15)uM ) in L1210 cells; type: functional, Mus musculus; how it was run: as §2
[17] = tested on: L1210; test: Percentage of putrescine after 48 hr exposure to the compound (15(0.15)uM ) in L1210 cells; type: functional, Mus musculus; how it was run: as §2
[18] = tested on: L1210; test: Percentage of putrescine after 48 hr exposure to the compound (75(0.75)uM ) in L1210 cells; type: functional, Mus musculus; how it was run: as §2
[19] = tested on: L1210; test: Percentage of spermidine after 48 hr of exposure to the compound (75(0.75)uM ) in L1210 cells; type: functional, Mus musculus; how it was run: as §2
[20] = tested on: L1210; test: Percentage of spermidine after 48 hr of exposure to the compound (25(10)uM ) in L1210 cells; type: functional, Mus musculus; how it was run: as §2
[21] = tested on: L1210; test: Percentage of spermidine after 48 hr of exposure to the compound (125 uM ) in L1210 cells; type: functional, Mus musculus; how it was run: as §2
[22] = tested on: L1210; test: Percentage of spermine after 48 hr exposure to the compound (125 uM ) in L1210 cells; type: functional, Mus musculus; how it was run: as §2
[23] = tested on: L1210; test: Percentage of putrescine after 48 hr exposure to the compound (125 uM ) in L1210 cells; type: functional, Mus musculus; how it was run: as §2
[24] = tested on: L1210; test: Percentage of putrescine after 48 hr exposure to the compound (25(10)uM ) in L1210 cells; type: functional, Mus musculus; how it was run: as §2
[25] = tested on: L1210; test: Percentage of spermidine after 48 hr of exposure to the compound (10 uM ) in L1210 cells; type: functional, Mus musculus; how it was run: as §2
[26] = tested on: L1210; test: Percentage of putrescine after 48 hr exposure to the compound (2 uM ) in L1210 cells; type: functional, Mus musculus; how it was run: as §2
[27] = tested on: L1210; test: Percentage of putrescine after 48 hr exposure to the compound (10 uM ) in L1210 cells; type: functional, Mus musculus; how it was run: as §2
[28] = tested on: L1210; test: Percentage of spermidine after 48 hr of exposure to the compound (2 uM ) in L1210 cells; type: functional, Mus musculus; how it was run: as §2

Spermidine/spermine N(1)-acetyltransferase (SAT) (Mus musculus), sequence (P48026 whole entry, looked up): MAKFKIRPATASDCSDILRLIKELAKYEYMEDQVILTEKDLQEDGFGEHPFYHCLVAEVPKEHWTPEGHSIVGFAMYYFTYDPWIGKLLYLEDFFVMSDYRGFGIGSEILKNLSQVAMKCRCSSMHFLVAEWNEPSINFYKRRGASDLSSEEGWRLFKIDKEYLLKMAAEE
Spermidine/spermine N(1)-acetyltransferase (SAT) (Mus musculus), sequence (Q6P8J2 whole entry, looked up): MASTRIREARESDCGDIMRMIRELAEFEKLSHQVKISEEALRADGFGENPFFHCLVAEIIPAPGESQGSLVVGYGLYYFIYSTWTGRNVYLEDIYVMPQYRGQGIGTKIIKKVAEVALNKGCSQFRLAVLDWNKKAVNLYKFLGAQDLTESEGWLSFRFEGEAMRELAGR

CCNCCCNCCCNCC
Picoequivalents of amine/10e6 cells [1]: 13700 | ODC [2]: 80% | SSAT [3]: 780% | Polyamine [4]: 17% | Ki [5]: 250 µM | Polyamine [6]: 0% | Polyamine [7]: 74% | Polyamine [8]: 0% | IC50 [9]: > 100 µM | Polyamine [10]: 7% | IC50 [11]: 10 µM | Polyamine [12]: 47% | AdoMetDC [13]: 45%

CCNCCCCCNCCCCCNCC
Picoequivalents of amine/10e6 cells [1]: 9010 | Polyamine [14]: 73% | ODC [2]: 100% | Polyamine [15]: 55% | SSAT [3]: 90% | Polyamine [16]: 97% | Ki [5]: 170 µM | Polyamine [17]: 0% | Polyamine [18]: 0% | Polyamine [19]: 23% | IC50 [9]: 11 µM | IC50 [11]: 0.7 µM | AdoMetDC [13]: 109%

CCNCCCCNCCCCNCC
Picoequivalents of amine/10e6 cells [1]: 16920 | Polyamine [20]: 6% | Polyamine [21]: 3% | ODC [2]: 47% | Polyamine [22]: 97% | Polyamine [23]: 0% | SSAT [3]: 640% | Polyamine [24]: 0% | Ki [5]: 19 µM | IC50 [9]: 22 µM | IC50 [11]: 0.35 µM | AdoMetDC [13]: 90%

CNCCCCCNCCCCNC
Picoequivalents of amine/10e6 cells [1]: 20810 | Polyamine [25]: 18% | ODC [2]: 56% | Polyamine [26]: 0% | SSAT [3]: 130% | Polyamine [27]: 0% | Ki [5]: 21 µM | IC50 [9]: 2 µM | IC50 [11]: 0.12 µM | AdoMetDC [13]: 71% | Polyamine [28]: 33%

From ChEMBL document CHEMBL1130028, “A comparison of structure-activity relationships between spermidine and spermine analogue antineoplastics” (J Med Chem, 1997)
